Here are results for one compound from PMC4547362 (Molecular cancer therapeutics, 2015).

One data set addresses PAK1/2 (Homo sapiens, UniProt Q13153+Q13177).
The next data set relates to panel of 50 kinases. In words: Kinase activity profiling. The data set is classed as biochemical. To be noted: 1 μM final concentration. In a few lines:
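Split-luciferase binding format, with the test compound first checked for false-positive activity against split-luciferase. Each Cfluc-kinase was co-translated with Fos-Nfluc in rabbit reticulocyte lysate at 30 C for 90 min. Lysate was incubated 30 min at room temperature with DMSO or 1 μM (final) test compound, then 1 h with a kinase-specific probe.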

The target in data set [1] is Stat5a/b (Homo sapiens, UniProt P42229). In words: EMSA of Stat5a/b binding to DNA. Format: cell-based. To be noted: 25 μM, COS-7 cells, compared to Ctrl-treated cells. In a few lines: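 COS-7 cells were transiently co-transfected with Stat5a and prolactin receptor plasmids, then serum-starved 10 h. They were pretreated 2 h with test compound or control compound and stimulated 30 min with 10 nM human prolactin. DNA binding was probed with the beta-casein gene Stat5 response element.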
Sequence of Stat5a/b (Homo sapiens, UniProt P42229) (P42229 whole entry): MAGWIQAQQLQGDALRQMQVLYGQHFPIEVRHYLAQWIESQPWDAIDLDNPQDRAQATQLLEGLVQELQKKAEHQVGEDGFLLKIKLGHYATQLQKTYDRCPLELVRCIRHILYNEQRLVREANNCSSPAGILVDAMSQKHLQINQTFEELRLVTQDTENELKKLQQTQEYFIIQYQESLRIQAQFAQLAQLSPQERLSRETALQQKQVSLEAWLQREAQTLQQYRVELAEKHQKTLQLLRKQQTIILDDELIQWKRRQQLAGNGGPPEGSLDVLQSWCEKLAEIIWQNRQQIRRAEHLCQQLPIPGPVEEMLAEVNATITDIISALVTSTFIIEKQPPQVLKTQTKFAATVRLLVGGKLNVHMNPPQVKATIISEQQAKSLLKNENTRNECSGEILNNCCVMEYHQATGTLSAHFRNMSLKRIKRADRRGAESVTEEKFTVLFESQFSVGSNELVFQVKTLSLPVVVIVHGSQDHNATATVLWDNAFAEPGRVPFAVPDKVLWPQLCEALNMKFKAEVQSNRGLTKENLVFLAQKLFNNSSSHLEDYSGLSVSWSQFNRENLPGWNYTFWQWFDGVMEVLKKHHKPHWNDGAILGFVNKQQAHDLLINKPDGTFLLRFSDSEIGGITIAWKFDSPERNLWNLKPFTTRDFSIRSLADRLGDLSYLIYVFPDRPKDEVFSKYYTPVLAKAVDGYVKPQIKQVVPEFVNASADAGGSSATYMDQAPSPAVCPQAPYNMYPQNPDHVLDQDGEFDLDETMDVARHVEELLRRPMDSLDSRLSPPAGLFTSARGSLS

In the next data set the test system is Bcl-xL and cyclin D1. In words: Expression of Stat5a/b target genes cyclin D1 and Bcl-xL in PC cells, immunoblot. The data set is classed as cell-based, human. To be noted: CWR22Rv1 and LNCaP cells, 48 h or 25 μM time course.
The target of data set [2] is Stat5a/b (Mus musculus, UniProt P42230+P42232). The data set is classed as cell-based. Conditions: read-out: IC50, phosphorylation of Stat5a/b; HC-11 cells, 2 h, then hPrl 30 min.
Sequence of Stat5a/b (Mus musculus, UniProt P42230+P42232) (P42230 whole entry): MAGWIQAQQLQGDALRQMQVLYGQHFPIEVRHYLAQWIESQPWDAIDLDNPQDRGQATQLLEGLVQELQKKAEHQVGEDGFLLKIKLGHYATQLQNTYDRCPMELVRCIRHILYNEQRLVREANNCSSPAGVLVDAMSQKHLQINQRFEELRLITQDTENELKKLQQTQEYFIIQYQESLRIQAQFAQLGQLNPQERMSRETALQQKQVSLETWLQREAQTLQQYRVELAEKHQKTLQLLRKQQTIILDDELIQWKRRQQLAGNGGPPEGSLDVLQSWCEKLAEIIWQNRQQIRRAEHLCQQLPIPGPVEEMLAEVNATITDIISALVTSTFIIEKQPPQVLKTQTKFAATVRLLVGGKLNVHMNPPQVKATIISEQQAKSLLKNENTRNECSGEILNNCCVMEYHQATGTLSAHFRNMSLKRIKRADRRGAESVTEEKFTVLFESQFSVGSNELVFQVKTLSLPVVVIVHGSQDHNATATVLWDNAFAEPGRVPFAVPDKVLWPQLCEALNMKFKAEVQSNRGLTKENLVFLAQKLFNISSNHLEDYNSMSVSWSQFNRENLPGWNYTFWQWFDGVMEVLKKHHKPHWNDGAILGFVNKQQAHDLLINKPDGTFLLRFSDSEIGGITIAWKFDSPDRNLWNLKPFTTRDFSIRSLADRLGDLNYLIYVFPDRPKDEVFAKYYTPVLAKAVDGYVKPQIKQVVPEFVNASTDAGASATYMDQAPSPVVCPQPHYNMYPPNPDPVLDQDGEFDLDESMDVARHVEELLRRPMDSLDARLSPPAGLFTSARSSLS
Sequence of Stat5a/b (Mus musculus, UniProt P42230+P42232) (P42232 whole entry): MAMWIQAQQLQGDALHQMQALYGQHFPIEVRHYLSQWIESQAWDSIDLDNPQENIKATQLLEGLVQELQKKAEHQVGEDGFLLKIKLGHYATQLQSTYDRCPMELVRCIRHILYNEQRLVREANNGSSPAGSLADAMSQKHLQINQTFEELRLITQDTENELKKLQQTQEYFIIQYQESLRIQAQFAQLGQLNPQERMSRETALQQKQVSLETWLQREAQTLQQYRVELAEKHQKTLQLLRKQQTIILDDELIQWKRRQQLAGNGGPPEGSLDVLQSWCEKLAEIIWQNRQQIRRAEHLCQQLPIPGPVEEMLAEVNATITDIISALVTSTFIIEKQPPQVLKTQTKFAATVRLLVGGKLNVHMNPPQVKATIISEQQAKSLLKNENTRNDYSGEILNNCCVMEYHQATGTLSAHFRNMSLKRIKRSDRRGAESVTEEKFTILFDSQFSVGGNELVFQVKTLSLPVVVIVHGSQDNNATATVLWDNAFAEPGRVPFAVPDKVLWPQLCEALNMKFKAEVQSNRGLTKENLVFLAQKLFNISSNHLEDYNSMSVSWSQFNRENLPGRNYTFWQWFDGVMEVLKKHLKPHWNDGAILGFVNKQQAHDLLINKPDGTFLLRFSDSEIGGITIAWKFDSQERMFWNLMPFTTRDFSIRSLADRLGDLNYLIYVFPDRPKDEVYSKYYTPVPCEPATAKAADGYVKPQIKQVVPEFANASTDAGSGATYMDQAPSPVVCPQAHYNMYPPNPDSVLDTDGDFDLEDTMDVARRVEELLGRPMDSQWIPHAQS
The test system of a further data set is caspase-3. In words: Caspase-3 activation assay, CWR22Rv1. The data set is classed as cell-based, human. To be noted: 12.5 μM, CWR22Rv1, 72 h. Summed up:
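CWR22Rv1 cells were exposed to 12.5 μM test compound or vehicle for set periods. Caspase-3 was captured with anti-caspase-3 mAb, and its cleavage of AFC substrate was read fluorometrically at 505 nm. In the rescue arm, cells were first infected with adenovirus carrying constitutively active Stat5a (MOI 2).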

Data set [3] addresses T1, Stat3 (Homo sapiens, UniProt P40763). In words: Stat3 luciferase reporter assay in LNCaP cells. Format: cell-based. To be noted: 6.0 μM, IL-6 50 ng/ml 16 h. Summed up: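 LNCaP cells were co-transfected with Stat3 (0.25 μg), IL-6 receptor (0.25 μg), Stat3-luciferase reporter (0.5 μg) and a normalisation plasmid (0.025 μg). Cells were serum-starved 10 h, pretreated with 6.0 μM test compound or control compound, and stimulated 16 h with 50 ng/ml IL-6. Relative luciferase activity is reported as the mean ± S.E. of three independent experiments run in triplicate.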
Background: A reporter such as luciferase makes a cellular process visible.

The subject of data set [4] is A549, CAPAN, T47D, HT1080, HepG2, COS-7, RC170N, CWR22Rv1, K562 cells. Format: cell-based.
Data set [5] has as its target T1, Stat3. In words: IL-6-induced Stat3 nuclear translocation in DU145 cells, immunofluorescence. Format: cell-based. To be noted: IL-6 5 nM, IST5-002 even at 50 μM.
In another data set the test system is patient-derived PCs. In words: Ex vivo organ explant culture of patient-derived prostate cancers. Conditions: 7 days ex vivo explant organ culture. Further details: species or system human. In a few lines: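 Patient-derived prostate cancers from radical prostatectomies (n=11, Gleason 7) were grown as explant organ cultures for 7 days with test compound or control compound at set concentrations. A pre-culture zero sample was formalin-fixed for baseline nuclear Stat5a/b. Explants were scored by Stat5a/b immunohistochemistry and TUNEL.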

T1 sequence (P40763 whole entry): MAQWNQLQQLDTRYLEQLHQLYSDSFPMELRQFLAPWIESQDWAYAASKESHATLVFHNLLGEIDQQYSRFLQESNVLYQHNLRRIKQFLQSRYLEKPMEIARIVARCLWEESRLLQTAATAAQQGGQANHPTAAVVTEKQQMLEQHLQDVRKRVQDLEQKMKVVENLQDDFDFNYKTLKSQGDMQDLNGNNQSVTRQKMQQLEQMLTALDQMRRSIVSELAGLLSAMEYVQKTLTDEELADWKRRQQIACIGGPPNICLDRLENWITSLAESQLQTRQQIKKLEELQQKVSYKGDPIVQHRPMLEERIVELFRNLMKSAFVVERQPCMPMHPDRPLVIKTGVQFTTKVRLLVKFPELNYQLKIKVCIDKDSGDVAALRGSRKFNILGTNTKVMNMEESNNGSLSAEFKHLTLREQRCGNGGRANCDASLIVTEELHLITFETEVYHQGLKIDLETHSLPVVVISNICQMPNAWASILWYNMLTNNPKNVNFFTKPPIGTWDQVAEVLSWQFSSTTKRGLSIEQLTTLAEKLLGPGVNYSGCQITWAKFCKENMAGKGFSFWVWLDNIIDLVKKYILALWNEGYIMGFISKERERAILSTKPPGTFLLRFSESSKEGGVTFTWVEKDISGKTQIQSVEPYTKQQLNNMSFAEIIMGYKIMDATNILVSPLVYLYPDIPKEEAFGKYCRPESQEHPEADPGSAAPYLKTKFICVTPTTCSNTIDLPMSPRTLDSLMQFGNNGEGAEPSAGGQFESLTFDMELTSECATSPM
Sequence of PAK1/2 (Q13153 whole entry): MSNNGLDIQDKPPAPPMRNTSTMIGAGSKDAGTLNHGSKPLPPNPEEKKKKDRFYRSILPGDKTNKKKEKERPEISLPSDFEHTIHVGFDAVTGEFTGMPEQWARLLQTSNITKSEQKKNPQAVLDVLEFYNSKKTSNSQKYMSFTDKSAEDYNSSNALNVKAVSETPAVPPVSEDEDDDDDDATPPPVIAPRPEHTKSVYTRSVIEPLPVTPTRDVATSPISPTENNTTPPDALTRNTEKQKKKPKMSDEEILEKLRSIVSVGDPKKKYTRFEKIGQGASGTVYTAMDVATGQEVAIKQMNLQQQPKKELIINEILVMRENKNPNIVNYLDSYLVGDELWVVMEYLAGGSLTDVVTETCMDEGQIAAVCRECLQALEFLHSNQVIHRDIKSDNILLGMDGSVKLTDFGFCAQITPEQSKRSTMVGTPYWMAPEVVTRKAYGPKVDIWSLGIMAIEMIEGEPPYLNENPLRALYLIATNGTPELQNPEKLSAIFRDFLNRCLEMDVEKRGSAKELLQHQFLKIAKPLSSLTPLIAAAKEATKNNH
Sequence of PAK1/2 (Q13177 whole entry): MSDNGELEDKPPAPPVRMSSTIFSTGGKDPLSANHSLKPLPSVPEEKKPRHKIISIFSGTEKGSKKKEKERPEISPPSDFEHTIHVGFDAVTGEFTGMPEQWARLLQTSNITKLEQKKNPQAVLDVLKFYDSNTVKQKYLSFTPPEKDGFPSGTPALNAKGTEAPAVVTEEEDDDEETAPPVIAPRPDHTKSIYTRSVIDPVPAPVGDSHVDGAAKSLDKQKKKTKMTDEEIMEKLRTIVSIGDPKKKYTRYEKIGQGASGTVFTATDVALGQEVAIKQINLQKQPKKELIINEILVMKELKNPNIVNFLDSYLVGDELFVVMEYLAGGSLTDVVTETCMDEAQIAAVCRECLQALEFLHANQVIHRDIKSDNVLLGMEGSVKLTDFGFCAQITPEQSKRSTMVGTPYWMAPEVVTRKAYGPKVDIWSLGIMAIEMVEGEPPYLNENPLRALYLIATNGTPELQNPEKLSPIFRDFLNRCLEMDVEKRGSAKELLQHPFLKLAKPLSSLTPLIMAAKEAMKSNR

In the case of `O=P(O)(O)OC[C@H]1O[C@@H](n2cnc3c(NCc4ccccc4)ncnc32)[C@H](O)[C@@H]1O` [IST5-002, N6-benzyladenosine-5-monophosphate], the “activity of PAK1/2” value on PAK1/2 is recorded as “no specific inhibition”. For the same compound, in the data set on panel of 50 kinases, the “inhibition of kinases in a panel of 50 kinases” value is reported as “no specific inhibition”. The “reduction of binding of Stat5a/b to its DNA target sequence” value on Stat5a/b [1] was “approximately 50%”. Besides, in the data set with Bcl-xL and cyclin D1, the “expression of Bcl-xL and cyclin D1” value is listed as “reduced expression”. Moreover, the IC50 at Stat5a/b [2] was 12 µM. Also, the “increase in caspase-3 activation” value in the data set with caspase-3 is given as 3 fold. Besides, the “transcriptional activity of Stat3” value at Stat3 [3] is “failed to block”. The “viability of cell lines from other tissues” value in [4] (A549, CAPAN, T47D, HT1080, HepG2, COS-7) is “not affected”. The “viability of cells with high Stat5a/b activation” value in data set [4] (CWR22Rv1 and K562, side-by-side) is listed as “suppressed viability”. Besides, in data set [4] (RC170N normal prostate epithelial cell line, HT1080), the “viability of cell lines with low or no Stat5a/b activation” value is recorded as “did not affect viability”. Also, the Stat3 nuclear translocation entry on Stat3 [5] is “no demonstrable effect”. The “patient-derived PCs that responded by extensive loss of viable epithelium” value in the data set with patient-derived PCs is reported as “Eight out of 11”. The “concentration at which loss of viable epithelium started” value with patient-derived PCs (responders) came to 25 µM.
